One block for each compound: values may come before it. Active and inactive are the calls of the source. The rule behind the calls is not given here.
Legend:
Homo sapiens [1] = organism: Homo sapiens; test: Selectivity ratio of IC50 for recombinant human N-terminal His-tagged PKL expressed in Escherichia coli to IC50 for recombinant human N-terminal His-tagged PKM2 expressed in Escherichia coli
Homo sapiens [2] = organism: Homo sapiens; test: Selectivity ratio of IC50 for recombinant human N-terminal His-tagged PKM1 expressed in Escherichia coli to IC50 for recombinant human N-terminal His-tagged PKM2 expressed in Escherichia coli
HeLa = test: Cytotoxicity against human HeLa cells after 48 hrs by MTS assay; format: functional, cell-based
Method in brief: (§1)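 Cells seeded at 5000–10 000 per well and treated 12 h later with a range of concentrations for 48 h. Viability read by MTS reduction. IC50 reported ± SD.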

MCF7 = test: Cytotoxicity against human MCF7 cells after 48 hrs by MTS assay; format: functional, cell-based; method in brief: as §1
B16 [3] = test: Antitumor activity against mouse B16 cells implanted in C57BL/6 mouse assessed as reduction in tumor weight at 50 mg/kg, ip administered every 2 days for 12 days relative to control; format: functional; set-up: scale not given: the % may be the effect or the level left
Method in brief: (§2)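 Female mice given 1 × 10^6 B16 cells subcutaneously in the armpit. Dosing began about 6 days later, once tumors appeared, with N = 7 per group. Compound or vehicle (5% v/v DMAC in olive oil) was given ip every two days at 25 or 50 mg kg–1. Tumor volume was measured every two days as V = L(S2)π/6. Tumors were weighed individually. T/C was taken as relative tumor volume growth rate.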

[4] = test system: spontaneous PTEN-deleted breast carcinoma (Mus musculus); test: Antitumor activity against mouse spontaneous PTEN-deleted breast carcinoma assessed as reduction in tumor weight at 50 mg/kg, ip administered every 2 days for 36 days relative to control; set-up: scale not given: the % may be the effect or the level left
Mus musculus = test: Toxicity in C57BL/6 mouse implanted with mouse B16 cells assessed as effect on body weight at 25 to 50 mg/kg, ip administered every 2 days for 12 days; format: organism-based; conditions: in vivo; method in brief: as §2
Pyruvate kinase PKM [5] = target: T1, Pyruvate kinase PKM (Homo sapiens, UniProt P14618); test: Inhibition of PKM2 in human HCT116 cells assessed as reduction in cMYC-induced GLUT1 gene expression at 20 uM after 8 hrs by RT-qPCR analysis; format: cell-based
Method in brief: (§3)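 HCT116 cells seeded at 5 × 10^5 per well and treated 24 h later with 20 μM for 8 h. RNA extracted with TRIzol and reverse-transcribed. GLUT1, LDH and CCND1 transcripts quantified by SYBR Green qPCR.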
Target sequence in this assay (P14618 2-531 limits assumed): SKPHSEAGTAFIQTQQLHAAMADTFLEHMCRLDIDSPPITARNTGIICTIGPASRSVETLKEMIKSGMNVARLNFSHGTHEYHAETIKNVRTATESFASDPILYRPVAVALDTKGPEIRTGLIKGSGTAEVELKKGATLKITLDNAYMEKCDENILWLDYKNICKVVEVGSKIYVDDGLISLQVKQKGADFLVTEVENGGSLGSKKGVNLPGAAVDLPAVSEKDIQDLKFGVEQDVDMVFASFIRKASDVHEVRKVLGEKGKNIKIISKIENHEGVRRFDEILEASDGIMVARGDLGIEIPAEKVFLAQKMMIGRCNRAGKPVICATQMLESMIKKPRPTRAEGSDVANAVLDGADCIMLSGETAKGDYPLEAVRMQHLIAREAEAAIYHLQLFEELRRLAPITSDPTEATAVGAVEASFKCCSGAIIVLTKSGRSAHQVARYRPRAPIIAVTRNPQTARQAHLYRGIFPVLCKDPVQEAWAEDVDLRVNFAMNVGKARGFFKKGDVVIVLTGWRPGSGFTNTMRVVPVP

B16 [6] = test: Antitumor activity against mouse B16 cells implanted in C57BL/6 mouse assessed as tumor volume at 50 mg/kg, ip administered every 2 days for 12 days measured during compound dosing relative to control; format: functional; method in brief: as §2
Pyruvate kinase PKM [7] = target: T1, Pyruvate kinase PKM; test: Inhibition of PKM2 in human HCT116 cells assessed as reduction in beta-catenin-induced CCND1 gene expression at 20 uM after 8 hrs by RT-qPCR analysis; format: cell-based; method in brief: as §3
Target sequence in this assay (P14618 2-531 limits assumed): as above

Pyruvate kinase PKM [8] = target: T1, Pyruvate kinase PKM; test: Inhibition of PKM2 in human HCT116 cells assessed as reduction in cMYC-induced LDH gene expression at 20 uM after 8 hrs by RT-qPCR analysis; format: cell-based; method in brief: as §3
Target sequence in this assay (P14618 2-531 limits assumed): as above

MDA-MB-231 = test: Cytotoxicity against human MDA-MB-231 cells after 48 hrs by MTS assay; format: functional, cell-based; method in brief: as §1
B16 [9] = test: Antitumor activity against mouse B16 cells implanted in C57BL/6 mouse assessed as tumor weight at 25 mg/kg, ip administered every 2 days for 12 days relative to control; format: functional; method in brief: as §2
HCT-116 [10] = test: Cytotoxicity against human HCT116 cells assessed as reduction in ATP production at 10 to 20 uM after 6 hrs by CellTiter-Glo luminescent assay; format: functional, cell-based
Method in brief: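 HCT116 cells seeded at 5 × 10^5 per well in 6-well plates. Exposed 24 h later to 10 μM or 20 μM for 6 h. Cellular ATP read by CellTiter-Glo luminescence.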

Pyruvate kinase PKLR = Pyruvate kinase PKLR (Homo sapiens, UniProt P30613); test: Inhibition of recombinant human N-terminal His-tagged PKL expressed in Escherichia coli preincubated for 25 mins in presence of PEP/FBP followed by ADP/NADH addition measured after 25 mins by PK-LDH assay
Sequence of Pyruvate kinase PKLR (P30613 whole entry): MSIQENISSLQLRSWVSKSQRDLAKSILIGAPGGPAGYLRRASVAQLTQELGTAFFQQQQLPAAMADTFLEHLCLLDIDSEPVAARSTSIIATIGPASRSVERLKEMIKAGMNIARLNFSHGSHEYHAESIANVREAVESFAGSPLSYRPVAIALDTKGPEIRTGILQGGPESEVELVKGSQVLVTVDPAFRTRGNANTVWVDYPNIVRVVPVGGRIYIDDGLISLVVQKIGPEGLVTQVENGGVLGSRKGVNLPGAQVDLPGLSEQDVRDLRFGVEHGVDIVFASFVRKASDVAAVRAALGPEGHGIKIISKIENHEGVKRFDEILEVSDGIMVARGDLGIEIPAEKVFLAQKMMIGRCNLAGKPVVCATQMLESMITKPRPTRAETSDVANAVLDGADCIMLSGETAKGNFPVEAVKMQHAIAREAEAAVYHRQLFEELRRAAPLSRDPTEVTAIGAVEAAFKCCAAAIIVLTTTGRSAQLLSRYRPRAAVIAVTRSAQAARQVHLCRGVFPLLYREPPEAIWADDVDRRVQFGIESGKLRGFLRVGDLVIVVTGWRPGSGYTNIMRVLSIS

B16 [11] = test: Cytotoxicity against mouse B16 cells after 48 hrs by MTS assay; format: functional, cell-based; method in brief: as §1
Pyruvate kinase PKM [12] = target: T1, Pyruvate kinase PKM; test: Inhibition of recombinant human N-terminal His-tagged PKM2 expressed in Escherichia coli preincubated for 25 mins in presence of PEP/FBP followed by ADP/NADH addition measured after 25 mins by PK-LDH assay
Target sequence in this assay (P14618 whole entry): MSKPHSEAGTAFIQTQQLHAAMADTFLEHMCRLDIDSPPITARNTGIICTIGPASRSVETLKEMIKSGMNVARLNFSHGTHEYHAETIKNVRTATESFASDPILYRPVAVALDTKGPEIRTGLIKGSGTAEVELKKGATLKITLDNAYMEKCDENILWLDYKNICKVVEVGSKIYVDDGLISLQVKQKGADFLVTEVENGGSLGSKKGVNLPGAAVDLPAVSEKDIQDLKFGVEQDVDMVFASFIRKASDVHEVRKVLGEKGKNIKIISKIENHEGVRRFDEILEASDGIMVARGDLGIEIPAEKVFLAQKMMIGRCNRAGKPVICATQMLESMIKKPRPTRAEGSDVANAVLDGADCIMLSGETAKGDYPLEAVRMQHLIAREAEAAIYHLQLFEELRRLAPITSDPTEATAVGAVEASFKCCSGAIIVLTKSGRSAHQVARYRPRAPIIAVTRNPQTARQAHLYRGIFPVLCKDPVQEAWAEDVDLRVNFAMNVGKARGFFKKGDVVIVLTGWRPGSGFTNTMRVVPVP

B16 [13] = test: Antitumor activity against mouse B16 cells implanted in ip dosed C57BL/6 mouse assessed as tumor growth inhibition administered every 2 days for 12 days; format: functional, organism-based; method in brief: as §2
Pyruvate kinase PKM [14] = target: T1, Pyruvate kinase PKM; test: Inhibition of PKM2 in human HCT116 cells measured after 8 hrs by fluorescent PK-LDH assay; format: cell-based
Method in brief: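 HCT116 cells exposed to 2.5, 5, 10 or 20 μM for 8 h, then lysed in NP40 buffer. Lysate pyruvate kinase activity was measured immediately by fluorescent PK–LDH coupled assay.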
Target sequence in this assay (P14618 2-531 limits assumed): as the sequence (P14618 2-531 limits assumed) above

[15] = test system: spontaneous PTEN-deleted breast carcinoma (Mus musculus); test: Antitumor activity against mouse spontaneous PTEN-deleted breast carcinoma assessed as reduction in tumor growth at 50 mg/kg, ip administered every 2 days for 36 days
NCI-H1299 = test: Cytotoxicity against human NCI-H1299 cells after 48 hrs by MTS assay; format: functional, cell-based; method in brief: as §1
HCT-116 [16] = test: Cytotoxicity against human HCT116 cells after 48 hrs by MTS assay; format: functional, cell-based; method in brief: as §1
BEAS-2B = test: Cytotoxicity against human BEAS2B cells after 48 hrs by MTS assay; format: cell-based; method in brief: as §1
Pyruvate kinase PKM [17] = target: T1, Pyruvate kinase PKM; test: Inhibition of recombinant human N-terminal His-tagged PKM1 expressed in Escherichia coli preincubated for 25 mins in presence of PEP/FBP followed by ADP/NADH addition measured after 25 mins by PK-LDH assay
Target sequence in this assay (P14618 whole entry): as the sequence (P14618 whole entry) above

- Ratio IC50 (Homo sapiens [1]): 4.5
- Ratio IC50 (Homo sapiens [2]): 1.5
Structure (SMILES): CC(C)=CC[C@@H](O)C1=CC(=O)c2c(O)ccc(O)c2C1=O

- inhibition (Pyruvate kinase PKM [5]): Active
- Ratio IC50 (Homo sapiens [1]): 3.3
- inhibition (Pyruvate kinase PKM [7]): Active
- Ratio IC50 (Homo sapiens [2]): 5.8
- inhibition (Pyruvate kinase PKM [8]): Active
- IC50 (Pyruvate kinase PKLR): 2.9 µM
- IC50 (Pyruvate kinase PKM [12]): 0.88 µM
- inhibition (Pyruvate kinase PKM [14]): Dose-dependent effect
- IC50 (Pyruvate kinase PKM [17]): 5.07 µM
Structure (SMILES): O=C1C(CSC(=S)N2CCCCC2)=C(CSC(=S)N2CCCCC2)C(=O)c2ccccc21
- Activity (HeLa): Dose-dependent effect
- IC50 (HeLa): 0.124 µM
- Activity (MCF7): Dose-dependent effect
- IC50 (MCF7; MCF7, 48 h): 0.061 µM
- Activity (B16 [3]): 30%
- Activity [4]: 20%
- Activity (Mus musculus): Non-Toxic
- T/C (B16 [6]): 40%
- Activity (MDA-MB-231): Dose-dependent effect
- IC50 (MDA-MB-231; MDA-MB-231, 48 h): 0.135 µM
- Activity (B16 [9]): 12%
- Activity (HCT-116 [10]): Active
- Activity (B16 [11]): Dose-dependent effect
- IC50 (B16 [11]; B16, 48 h): 0.104 µM
- TGI (B16 [13]): Dose-dependent effect
- Activity [15]: Active
- Activity (NCI-H1299): Dose-dependent effect
- IC50 (NCI-H1299; NCI-H1299, 48 h): 0.109 µM
- Activity (HCT-116 [16]): Dose-dependent effect
- IC50 (HCT-116 [16]; HCT-116, 48 h): 0.077 µM
- IC50 (BEAS-2B): 32.6 µM
